Measured values pooled from the literature.

C[C@H](NC(=O)/C=C/c1ccccc1)C(=O)N[C@H](C=O)C[C@@H]1CCCNC1=O — CC50 (A549; cell growth or viability, MTT; 24 h): > 100 µM
COC(=O)C1CCN(C(=O)c2ccc(N(C)Cc3cnc4nc(N)nc(N)c4n3)cc2)CC1 — inhibition (Cytochrome P450 2C19 (CYP2C19, Homo sapiens, UniProt P33261); enzyme activity, inhibitor, luciferase; 10 µM): -29.4%
CCC[C@@](N)(CO)CCc1ccc(OCCCCCC(C)C)cc1 — Cmax (dog, plasma; intravenous, 1 mg/kg): 906 nM
O=S(=O)([O-])c1cccc(P(c2ccccc2)c2ccccc2)c1.[Na+] — CC50 (NIH3T3; cell growth or viability, resazurin; 18 h): 189 µg/mL
CC(C)C[C@H](NC(=O)[C@@H](NC(=O)c1ccc([N+](=O)[O-])cc1)C(C)C)C(=O)N[C@H](C=O)C[C@@H]1CCCNC1=O — CC50 (A549; cell growth or viability, MTT; 24 h): > 100 µM
N=c1c2c(-c3ccccc3)c(-c3ccccc3)n(Cc3ccccc3)c2ncn1[C@H]1CC[C@H](O)CC1 — clearance (male beagle dog, plasma; intravenous, 0.5 mg/kg, single dose): 1.2 mL/min/kg
COc1cc2c(c(OC)c1OC)-c1ccc(OC)c(=O)cc1[C@@H](NC(C)=O)CC2 — CC50 (HFF-1; cell growth or viability, resazurin; 72 h): 0.024 µM
CC(C)C[C@H](NC(=O)[C@H](CC1CCCCC1)NC(=O)/C=C/c1ccccc1)C(=O)N[C@H](C=O)C[C@@H]1CCCNC1=O — CC50 (A549; cell growth or viability, MTT; 24 h): > 100 µM
COC(=O)C(NC(=O)c1cn(CCCCCF)c2ccccc12)C(C)(C)C (stereo not shown) — Tmax (male Sprague-Dawley rat, plasma; subcutaneous, 200 µg/kg): 2.83 h
O=C[C@H](C[C@@H]1CCNC1=O)NC(=O)[C@H](CC1CCCCC1)NC(=O)c1cc2ccccc2[nH]1 — Cmax (dog, plasma; intravenous, 4 mg/kg): 9770 µg/mL
